Active and inactive are the calls of the source. No cut-off for these calls is given here.
Assays:
[1] = target: T1, Proprotein convertase subtilisin/kexin type 9 (Homo sapiens, UniProt Q8NBP7); assay: Modulation of PCSK9 in human HepG2 cells assessed as reduction in PCSK9 expression at 10 to 100 nM incubated for 24 hrs prior to compound washout followed by compound addition and measured after 24 hrs by ELISA; format: cell-based; details: filed as modulator, dose 10-100 nM, time 48.0 hrs
Method in brief: (§1)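 HepG2 cells grown to 90% confluence, plated at 1X105 cells/well and left overnight. Medium then replaced with compound- or vehicle (DMSO)-containing dose medium, refreshed at 24 h, collected after a further 24 h. Secreted PCSK9 measured by sandwich ELISA with TMB read-out at 450 nm. Values normalized to DMSO group, mean of n = 3 ± SD.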

HepG2 = assay: Cytotoxicity against human HepG2 cells assessed as reduction in cell viability at <=10 uM by MTT assay; format: cell-based
[2] = target: T1, Proprotein convertase subtilisin/kexin type 9; assay: Modulation of PCSK9 in human HepG2 cells assessed as reduction in PCSK9 expression at 10 nM incubated for 24 hrs prior to compound washout followed by compound addition and measured after 24 hrs by ELISA; format: cell-based; design: scale not given: the % may be the effect or the level left; details: time 48.0 hrs
Method in brief: (§2)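 HepG2 cells grown to 90% confluence and plated at 1X105 cells/well, then left to settle overnight. Medium replaced with dose medium containing compound or DMSO vehicle for 24 h, refreshed with the same medium, then incubated 24 h more. Medium collected after centrifugation. PCSK9 measured by sandwich ELISA with TMB read-out at 450 nm. Values normalized to vehicle, mean of n = 3.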

[3] = target: T1, Proprotein convertase subtilisin/kexin type 9; assay: Modulation of PCSK9 in human HepG2 cells assessed as reduction in PCSK9 expression at 100 nM incubated for 24 hrs prior to compound washout followed by compound addition and measured after 24 hrs by ELISA; format: cell-based; design: scale not given: the % may be the effect or the level left; details: time 48.0 hrs; method in brief: as §2
[4] = target: T1, Proprotein convertase subtilisin/kexin type 9; assay: Modulation of PCSK9 in human HepG2 cells assessed as reduction in PCSK9 expression incubated for 24 hrs prior to compound washout followed by compound addition and measured after 24 hrs by ELISA; format: cell-based; method in brief: as §2
[5] = Half life in mouse liver microsomes measured after 60 mins in presence of NADPH by LC-MS/MS analysis; format: ADME, Microsome; details: 1 h
[6] = Intrinsic clearance in mouse liver microsomes measured after 60 mins in presence of NADPH by LC-MS/MS analysis; format: ADME, Microsome; details: for microsomal intrinsic clearance: microsomes, 1 h
[7] = Half life in rat liver microsomes measured after 60 mins in presence of NADPH by LC-MS/MS analysis; format: ADME, Microsome; details: 1 h
[8] = Intrinsic clearance in rat liver microsomes measured after 60 mins in presence of NADPH by LC-MS/MS analysis; format: ADME, Microsome; details: for Intrinsic clearance in rat liver microsomes: 1 h
[9] = target: T1, Proprotein convertase subtilisin/kexin type 9; assay: Modulation of PCSK9 in human HepG2 cells assessed as reduction in PCSK9 expression at 1 uM incubated for 24 hrs prior to compound washout followed by compound addition and measured after 24 hrs by ELISA; format: cell-based; design: scale not given: the % may be the effect or the level left; details: filed as modulator, time 48.0 hrs; method in brief: as §2
[10] = AUC (0 to infinity) in BTBR mouse at 6 mg/kg, ip administered as single dose by LC-MS/MS analysis; format: ADME, organism-based; design: time infinity, route intraperitoneal, dose 6 mg/kg; details: in vivo
Method in brief: (§3)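 Mice given a single intraperitoneal dose of 6 mg/kg. Formulation: DMSO (10 %) and Tween 80 (10 %) in PBS (80 %). Plasma samples collected and analysed by LC-MS/MS. AUC is total exposure after the single dose, Cmax is maximum plasma concentration, and T1/2 is half-life.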

[11] = Cmax in BTBR mouse at 6 mg/kg, ip administered as single dose by LC-MS/MS analysis; format: ADME, organism-based; design: route intraperitoneal, dose 6 mg/kg; details: in vivo; method in brief: as §3
[12] = Half life in BTBR mouse at 6 mg/kg, ip administered as single dose by LC-MS/MS analysis; format: ADME, organism-based; details: in vivo; method in brief: as §3
[13] = Half life in human liver microsomes measured after 60 mins in presence of NADPH by LC-MS/MS analysis; format: ADME, Microsome; details: 1 h
[14] = Intrinsic clearance in human liver microsomes measured after 60 mins in presence of NADPH by LC-MS/MS analysis; format: ADME, Microsome; details: 1 h
[15] = target: T1, Proprotein convertase subtilisin/kexin type 9; assay: Modulation of PCSK9 in human HepG2 cells assessed as reduction in PCSK9 expression at 1 to 10 uM incubated for 24 hrs prior to compound washout followed by compound addition and measured after 24 hrs by ELISA; format: cell-based; details: filed as modulator, dose 1-10 µM, time 48.0 hrs; method in brief: as §1
[16] = liver microsomes, read-out: CLH

T1 sequence (Q8NBP7 31-152 limits assumed): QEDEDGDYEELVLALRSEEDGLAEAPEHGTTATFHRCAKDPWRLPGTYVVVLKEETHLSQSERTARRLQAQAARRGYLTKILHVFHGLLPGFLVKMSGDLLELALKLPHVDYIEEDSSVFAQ
T1 sequence (Q8NBP7 153-692 limits assumed): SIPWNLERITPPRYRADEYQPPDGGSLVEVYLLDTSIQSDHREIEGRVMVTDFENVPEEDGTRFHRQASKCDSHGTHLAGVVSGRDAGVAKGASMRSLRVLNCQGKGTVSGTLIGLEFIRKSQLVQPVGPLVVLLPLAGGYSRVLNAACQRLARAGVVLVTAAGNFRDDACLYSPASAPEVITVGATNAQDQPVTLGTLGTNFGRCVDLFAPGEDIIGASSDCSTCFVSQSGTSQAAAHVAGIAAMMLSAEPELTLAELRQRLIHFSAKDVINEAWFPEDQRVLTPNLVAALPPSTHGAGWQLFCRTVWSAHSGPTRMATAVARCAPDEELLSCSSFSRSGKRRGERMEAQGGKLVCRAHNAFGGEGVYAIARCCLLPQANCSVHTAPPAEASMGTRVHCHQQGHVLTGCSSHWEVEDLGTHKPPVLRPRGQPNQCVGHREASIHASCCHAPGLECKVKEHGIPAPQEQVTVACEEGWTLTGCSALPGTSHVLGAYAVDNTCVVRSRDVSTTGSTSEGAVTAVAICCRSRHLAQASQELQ

## Cn1c(C(=O)c2c[nH]c3c(F)cccc23)nc2cccc(F)c21
[1]
  Activity: Active
HepG2
  Activity: Non-Toxic

## CC(C)Cn1c(Cc2c[nH]c3c(F)cccc23)nc2ccc(F)cc21
HepG2
  Activity: Non-Toxic

## Cn1c(C(=O)c2c[nH]c3c(F)cccc23)nc2cc(F)ccc21
[2]
  Activity: 34.4%
[3]
  Activity: 11.9%
HepG2
  Activity: Non-Toxic

## Cn1c(C(=O)c2c[nH]c3c(F)cccc23)nc2ccccc21
[1]
  Activity: Active
HepG2
  Activity: Non-Toxic

## Cn1c(C(=O)c2cn(CCCN3CCOCC3)c3c(F)cccc23)nc2ccc(F)cc21
[4]
  EC50: 39.9 nM
HepG2
  Activity: Non-Toxic

## Cn1c(C(=O)c2c[nH]c3cc(F)ccc23)nc2ccc(F)cc21
HepG2
  Activity: Non-Toxic

## Cn1c(C(=O)c2c[nH]c3ccccc23)nc2ccc(F)cc21
[1]
  Activity: Active
HepG2
  Activity: Non-Toxic

## Cn1c(C(=O)c2cn(CCN3CCOCC3)c3c(F)cccc23)nc2ccc(F)cc21
[4]
  EC50: 11 nM
HepG2
  Activity: Non-Toxic

## O=C(c1nc2ccc(F)cc2[nH]1)c1c[nH]c2c(F)cccc12
[5]
  t1/2: 30 min
[6]
  microsomal intrinsic clearance: 46.5 µL/min/mg
[7]
  t1/2: 47.8 min
[8]
  Intrinsic clearance in rat liver microsomes: 29.4 µL/min/mg
[9]
  Activity: 90%
[10]
  AUC(0-inf): 696 ng·h/mL
[11]
  Cmax: 294 ng/mL
[12]
  half-life: 98.4 min
[4]
  EC50: 2.46 nM
HepG2
  Activity: Non-Toxic

## O=C(c1nc2ccc(F)cc2[nH]1)c1c[nH]c2ccccc12
HepG2
  Activity: Non-Toxic

## Cn1c(C(=O)c2c[nH]c3c(F)cccc23)nc2c(F)cccc21
[1]
  Activity: Active
HepG2
  Activity: Non-Toxic

## O=C(c1cc2cc(F)ccc2[nH]1)c1c[nH]c2c(F)cccc12
[5]
  t1/2: 40.1 min
[6]
  microsomal intrinsic clearance: 34.6 µL/min/mg
[7]
  t1/2: 76.9 min
[8]
  Intrinsic clearance in rat liver microsomes: 18.1 µL/min/mg
[9]
  Activity: Active
[10]
  AUC(0-inf): 610 ng·h/mL
[11]
  Cmax: 323 ng/mL
[12]
  half-life: 78.6 min
HepG2
  Activity: Non-Toxic

## Cn1c(C(=O)c2c[nH]c3cccc(F)c23)nc2ccc(F)cc21
HepG2
  Activity: Non-Toxic

## Cn1c(C(=O)c2c[nH]c3c(F)cccc23)nc2ccc(F)cc21
[6]; [16]
  microsomal CLint: 41.7 µL/min/mg
[8]; [16]
  microsomal CLint: 23 µL/min/mg
[2]
  Activity: 35%
[3]
  Activity: 12.5%
[4]
  EC50: 0.15 nM
HepG2
  Activity: Non-Toxic

## CC(C)(C)Cn1c(Cc2c[nH]c3c(F)cccc23)nc2ccc(F)cc21
HepG2
  Activity: Non-Toxic

## O=C(c1nc2ccccc2[nH]1)c1c[nH]c2c(F)cccc12
HepG2
  Activity: Non-Toxic

## CCCCn1cc(C(=O)c2nc3ccc(F)cc3n2C)c2cccc(F)c21
[4]
  EC50: 0.28 nM
HepG2
  Activity: Non-Toxic

## OCCn1c(Cc2c[nH]c3c(F)cccc23)nc2ccc(F)cc21
HepG2
  Activity: Non-Toxic

## [2H]C([2H])(c1nc2cc(F)ccc2[nH]1)c1c[nH]c2c(F)cccc12
[5]
  t1/2: 16.3 min
[6]
  microsomal intrinsic clearance: 85.2 µL/min/mg
[7]
  t1/2: 23.5 min
[8]
  Intrinsic clearance in rat liver microsomes: 59.1 µL/min/mg
HepG2
  Activity: Non-Toxic

## Fc1ccc2nc(Cc3c[nH]c4c(F)cccc34)n(CCc3ccccc3)c2c1
HepG2
  Activity: Non-Toxic

## Fc1ccc2nc(Cc3c[nH]c4c(F)cccc34)[nH]c2c1
[13]
  t1/2: 17.5 min
[14]
  CLH: 79.4 µL/min/mg
[5]
  t1/2: 7.1 min
[6]
  microsomal intrinsic clearance: 194.9 µL/min/mg
[7]
  t1/2: 9.5 min
[8]
  Intrinsic clearance in rat liver microsomes: 145.6 µL/min/mg
[9]
  Activity: Active
[4]
  EC50: 348 nM
HepG2
  Activity: Non-Toxic

## O=C(c1nc2ccccc2[nH]1)c1c[nH]c2ccccc12
[5]
  t1/2: 25.8 min
[6]
  microsomal intrinsic clearance: 54.6 µL/min/mg
[7]
  t1/2: 42.4 min
[8]
  Intrinsic clearance in rat liver microsomes: 33.1 µL/min/mg
HepG2
  Activity: Non-Toxic

## Fc1ccc2nc(Cc3c[nH]c4c(F)cccc34)n(Cc3cccnc3)c2c1
HepG2
  Activity: Non-Toxic

## Cn1c(C(=O)c2c[nH]c3ccc(F)cc23)nc2ccc(F)cc21
HepG2
  Activity: Non-Toxic

## Cn1cc(C(=O)c2nc3ccc(F)cc3n2C)c2cccc(F)c21
[4]
  EC50: 1.21 nM
HepG2
  Activity: Non-Toxic

## Cn1c(C(=O)c2cn(S(=O)(=O)CCN3CCNCC3)c3c(F)cccc23)nc2ccc(F)cc21
[4]
  EC50: 161 nM
HepG2
  Activity: Non-Toxic

## Fc1ccc2nc(Cc3c[nH]c4c(F)cccc34)n(Cc3ccncc3)c2c1
HepG2
  Activity: Non-Toxic

## Cn1c(Cc2c[nH]c3c(F)cccc23)nc2ccc(F)cc21
[15]
  Activity: Active
HepG2
  Activity: Non-Toxic

## Fc1ccc2nc(Cc3c[nH]c4c(F)cccc34)n(Cc3ccccc3)c2c1
HepG2
  Activity: Non-Toxic

## Fc1ccc2[nH]c(Cc3c[nH]c4c(F)cccc34)cc2c1
[13]
  t1/2: 63.9 min
[14]
  CLH: 23 µL/min/mg
[5]
  t1/2: 16.5 min
[6]
  microsomal intrinsic clearance: 83.9 µL/min/mg
[7]
  t1/2: 23.2 min
[8]
  Intrinsic clearance in rat liver microsomes: 60.7 µL/min/mg
[9]
  Activity: Active

## Cn1c(C(=O)c2cn(S(=O)(=O)CCN3CCOCC3)c3c(F)cccc23)nc2ccc(F)cc21
[4]
  EC50: 0.69 nM
HepG2
  Activity: Non-Toxic

## O=C(c1nc2c(F)cccc2[nH]1)c1c[nH]c2c(F)cccc12
HepG2
  Activity: Non-Toxic

## Cn1c(C(=O)c2cn(CCCCN3CCOCC3)c3c(F)cccc23)nc2ccc(F)cc21
[4]
  EC50: 88 nM
HepG2
  Activity: Non-Toxic

Reference: ChEMBL document CHEMBL4765433, “From methylene bridged diindole to carbonyl linked benzimidazoleindole: Development of potent and metabolically stable PCSK9 modulators” (Eur J Med Chem, 2020)
